According to ChEMBL document CHEMBL5244268, “Preventing Candida albicans biofilm formation using aromatic-rich piperazines” (Bioorg Med Chem, 2020):
≈ marks a conversion by molar mass, not a printed value. Calls of active or inactive are those of the source. The calls are words filed in the database; no cut-off is given here.

Columns and labels:
[1] = tested on: Candida albicans; experiment: Antifungal activity against Candida albicans ATCC 28366 assessed as reduction in fungal growth incubated for 24 hrs by plate count determination; format: functional, organism-based
[2] = tested on: Candida albicans; experiment: Antibiofilm activity against Candida albicans ATCC 28366 incubated for 24 to 48 hrs by crystal violet staining based absorbance spectrometry analysis; format: functional, organism-based; conditions: time 24-48 hrs
Method in brief: (§1)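 Overnight cultures (37 °C, aerobic, Sabouraud pH 7.0) adjusted to OD660 0.2, mixed 1:1 with two-fold serial dilutions in medium and incubated at 37 °C. Biofilm stained with crystal violet, dye released in 75% ethanol, A550 read. Growth relative to compound-free wells (100%) after blank subtraction. At least two independent experiments in triplicate, t test.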

[3] = tested on: Candida albicans; experiment: Antibiofilm activity against Candida albicans ATCC 28366 assessed as inhibition of filamentation at 8 ug/ml incubated for 4 hrs in Lee's medium by microscopic analysis; format: functional, organism-based; conditions: dose 8.0 µg/ml
Method in brief: (§2)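 Yeast-form cells grown overnight in YPD at 30 °C. 50 µL inoculated into 5 mL hypha-inducing medium (e.g., Spider: 1% nutrient broth, 1% mannitol, 0.2% K2HPO4, pH 7.2) containing two-fold dilutions, then 4 h at 37 °C. At least 100 cells per replicate counted as hypha (pseudohyphae and intermediates included) or yeast. Compound-free control for maximal conversion. At least two independent experiments in triplicate.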

[4] = tested on: Candida albicans; experiment: Antibiofilm activity against Candida albicans LAM-1 assessed as reduction in fungal growth at 8 ug/ml incubated for 4 hrs in spider medium by plate count determination; format: functional, organism-based; conditions: dose 8.0 µg/ml
Method in brief: (§3)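 After the 4 h, 37 °C morphogenesis incubation in Spider medium (YPD overnight inoculum, 50 µL into 5 mL), OD660 measured to follow fungal growth; C. albicans viability confirmed by plate count.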

[5] = tested on: Candida albicans; experiment: Antibiofilm activity against Candida albicans ATCC 28366 assessed as inhibition of nitrogen deprivation induced morphological switching at 8 ug/ml incubated for 4 hrs in SLAD media by microscopic analysis; format: functional, organism-based; conditions: dose 8.0 µg/ml; method in brief: as §2
[6] = tested on: Candida albicans; experiment: Antibiofilm activity against Candida albicans LAM-1 assessed as inhibition of morphogenesis at 8 ug/ml incubated for 4 hrs in spider medium by microscopic analysis; format: functional, organism-based; conditions: dose 8.0 µg/ml; method in brief: as §2
[7] = tested on: Candida albicans; experiment: Antibiofilm activity against Candida albicans ATCC 28366 assessed as inhibition of morphological switching at 8 ug/ml incubated for 4 hrs in YPD medium with fetal bovine serum by microscopic analysis; format: functional, organism-based; conditions: dose 8.0 µg/ml; method in brief: as §2
[8] = tested on: Candida albicans; experiment: Antibiofilm activity against Candida albicans ATCC 28366 assessed as reduction in fungal growth at 8 ug/ml incubated for 4 hrs in spider medium by plate count determination; format: functional, organism-based; conditions: dose 8.0 µg/ml; method in brief: as §3
[9] = tested on: Candida albicans; experiment: Antibiofilm activity against Candida albicans ATCC 28366 assessed as inhibition of N-acetylglucosamine induced morphological switching at 8 ug/ml incubated for 4 hrs by microscopic analysis; format: functional, organism-based; conditions: dose 8.0 µg/ml; method in brief: as §2
[10] = tested on: Candida albicans; experiment: Antibiofilm activity against Candida albicans ATCC 28366 assessed as inhibition of morphogenesis at 8 ug/ml incubated for 4 hrs in spider medium by microscopic analysis; format: functional, organism-based; conditions: dose 8.0 µg/ml; method in brief: as §2
[11] = tested on: Candida albicans; experiment: Antibiofilm activity against Candida albicans ATCC 28366 at up to 96 ug/ml incubated for 24 to 48 hrs by crystal violet staining based absorbance spectrometry analysis; format: functional, organism-based; conditions: dose <= 96.0 µg/ml, time 24-48 hrs; method in brief: as §1
[12] = tested on: Candida albicans; experiment: Antibiofilm activity against Candida albicans ATCC 28366 assessed as disruption of preformed biofilm incubated for 12 hrs by crystal violet staining based absorbance spectrometry analysis; format: functional, organism-based
Method in brief: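 Mature biofilms grown 36 to 48 h in Sabouraud pH 7.0 without compound; medium and free cells removed, rinsed with 50 mM PBS pH 7.0, then two-fold serial dilutions in PBS added for 12 h at 37 °C. Residual biofilm stained with crystal violet, dye released in 75% ethanol, A550 read. PBS-treated biofilms as controls.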

[13] = tested on: Candida albicans; experiment: Antifungal activity against Candida albicans ATCC 28366 assessed as inhibition of fungal growth incubated for 24 hrs by plate count determination; format: functional
Method in brief: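 Biofilm-assay setup (Sabouraud pH 7.0, inoculum OD660 0.2, serial two-fold dilutions, 37 °C). […] Highest value kept when replicates differ. At least two independent experiments in triplicate.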

[14] = tested on: Candida albicans; experiment: Antibiofilm activity against Candida albicans ATCC 28366 assessed as inhibition of biofilm formation at 2 ug/ml incubated for 24 to 48 hrs by crystal violet staining based absorbance spectrometry analysis; format: functional, organism-based; conditions: dose 2.0 µg/ml, time 24-48 hrs; method in brief: as §1
[15] = tested on: Candida albicans; experiment: Fungicidal activity against Candida albicans ATCC 28366 assessed as prevention of colony formation incubated for 24 hrs; format: functional
[16] = tested on: Candida albicans; experiment: Antibiofilm activity against Candida albicans ATCC 28366 assessed as reduction in fungal growth at 1 to 4 ug/ml incubated for 4 hrs in spider medium by plate count determination; format: functional, organism-based; conditions: dose 1-4 µg/ml; method in brief: as §3
[17] = tested on: Candida albicans; experiment: Antibiofilm activity against Candida albicans ATCC 28366 assessed as inhibition of morphogenesis at 1 to 4 ug/ml incubated for 4 hrs in spider medium by microscopic analysis; format: functional, organism-based; conditions: dose 1-4 µg/ml; method in brief: as §2
[18] = tested on: Candida albicans; experiment: Antifungal activity against Candida albicans ATCC 28366 assessed as reduction in fungal growth at up to 64 ug/ml incubated for 24 hrs by plate count determination; format: functional, organism-based; conditions: dose <= 64.0 µg/ml
[19] = tested on: Candida albicans; experiment: Antibiofilm activity against Candida albicans LAM-1 assessed as reduction in fungal growth at 1 to 4 ug/ml incubated for 4 hrs in spider medium by plate count determination; format: functional, organism-based; conditions: dose 1-4 µg/ml; method in brief: as §3
[20] = tested on: Candida albicans; experiment: Antibiofilm activity against Candida albicans ATCC 28366 assessed as inhibition of biofilm formation at 0.5 to 32 ug/ml incubated for 24 to 48 hrs by crystal violet staining based absorbance spectrometry analysis; format: functional, organism-based; conditions: dose 0.5-32 µg/ml, time 24-48 hrs; method in brief: as §1

Q: How did the Activity [1] turn out when `CN1C[C@H](Cc2ccc(OCc3ccccc3)cc2)N(C)C[C@@H]1Cc1ccccc1` was run?
A: inactive

Q: What about the Activity [2] of the same compound?
A: inactive

Q: What about the inhibition [3] of the same compound?
A: inactive

Q: What about the Activity [4] of the same compound?
A: inactive

Q: And the inhibition [5]?
A: inactive

Q: And the inhibition [6]?
A: inactive

Q: And the inhibition [7]?
A: inactive

Q: And the Activity [8]?
A: inactive

Q: What about the inhibition [9] of the same compound?
A: inactive

Q: And the inhibition [10]?
A: inactive

Q: With `CN1C[C@H](Cc2ccccc2)N(C)C[C@@H]1Cc1ccccc1` as the compound, how does the Activity [11] read?
A: inactive

Q: With `c1ccc(C[C@H]2CN[C@@H](Cc3ccccc3)CN2)cc1` as the compound, how does the Activity [12] read?
A: inactive

Q: And the Activity [11]?
A: inactive

Q: How did the Activity [1] turn out when `CN1C[C@H](Cc2ccc(O)cc2)N(C)C[C@@H]1Cc1ccc(O)cc1` was run?
A: inactive

Q: And the Activity [2]?
A: inactive

Q: Which Activity [12] does the source give for `c1ccc(C[C@@H]2CN[C@H](Cc3ccccc3)CN2)cc1` here?
A: inactive

Q: And the Activity [11]?
A: inactive

Q: Which results are given for `c1ccc(COc2ccc(C[C@H]3CN[C@@H](Cc4ccc(OCc5ccccc5)cc4)CN3)cc2)cc1`?
A: Activity [12]: inactive; MIC [13]: 24 µg/mL (≈ 50.1 µM); inhibition [14]: Active; MFC [15]: 24 µg/mL (≈ 50.1 µM)

Q: `Oc1ccc(C[C@@H]2CN[C@H](Cc3ccc(O)cc3)CN2)cc1` was tested. Which Activity [1] did it give?
A: inactive

Q: And the Activity [2]?
A: inactive

Q: And the Activity [12]?
A: inactive

Q: How did the Activity [12] turn out when `c1ccc(COc2ccc(C[C@@H]3CN[C@H](Cc4ccccc4)CN3)cc2)cc1` was run?
A: inactive

Q: And the Activity [16]?
A: inactive

Q: What about the inhibition [17] of the same compound?
A: Active

Q: And the Activity [18]?
A: inactive

Q: And the Activity [19]?
A: inactive

Q: What about the inhibition [20] of the same compound?
A: Active

Q: With `Oc1ccc(C[C@@H]2CN[C@H](Cc3ccccc3)CN2)cc1` as the compound, how does the Activity [1] read?
A: inactive

Q: And the Activity [2]?
A: inactive

Q: What about the Activity [12] of the same compound?
A: inactive

Q: With `CN1C[C@@H](Cc2ccccc2)N(C)C[C@H]1Cc1ccccc1` as the compound, how does the Activity [11] read?
A: inactive
